# Test results as given in paper PMC12892081 (Acta Pharmaceutica Sinica. B, 2025).
# Where a SMILES comes first, the peptide text is derived from it. Bridges are numbered along the chain shown (N, C = ends). The star is where a group is joined. 5FAM = O=C1OC2(c3ccc(O)cc3Oc3cc(O)ccc32)c2ccc(C(=O)*)cc21
# Columns and labels:
# [1] = In vitro skin penetration across excised rat skin; format: in vitro ADME, SD rats; conditions: for skin permeability compared to the other CPPs: FAM-CPP conjugates, excised rat back skin, P < 0.01
# Summary of the method: (§1)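 Valia-Chien diffusion cells at 37 ± 0.5 °C, stirred at 250 rpm, with excised rat back skin or Berkshire pig skin. Donor held 50 μmol/L N-terminally FAM-labelled peptide or free FAM in 0.9% NaCl with 0.5% (v/v) DMSO. Receiver sampled at 0–5 h and replaced with fresh saline; fluorescence read at 492 nm. Cumulative amount and Papp derived; at least 4 replicates.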
# [2] = In vitro skin penetration across excised pig skin; format: in vitro ADME, Berkshire pig; conditions: FAM-peptide conjugate vs free FAM, donor 50 μmol/L
# Summary of the method: as §1
# [3] = tested on: B16F10 cells; test: Calcein-AM/PI double staining of B16F10 cells; format: cell-based; conditions: 15 μmol/L, 48 h, vs control group
# Summary of the method: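 B16F10 cells exposed 48 h to 15 μmol/L agents, then stained with a Calcein-AM/PI double staining kit (calcein marks live cells green, PI marks dead cells red). Imaged by inverted fluorescence microscopy.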
# [4] = tested on: human keratinocyte cells (HeKa cells); test: HeKa cell viability; format: cell-based; conditions: 50 μmol/L FAM-CPP conjugate, exposure 72 h, CCK-8, n = 3
# Summary of the method: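 HeKa cells exposed to 50 μmol/L FAM or FAM–peptide conjugate for 48 and 72 h. Viability read with CCK-8; n = 3.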
smiles,measurement,setting,value
CC[C@H](C)[C@H](NC(=O)[C@H](CCCCN)NC(=O)[C@H](CCCCN)NC(=O)[C@H](C)NC(=O)[C@H](CC(C)C)NC(=O)[C@H](C)NC(=O)[C@H](C)NC(=O)[C@H](CC(C)C)NC(=O)[C@H](C)NC(=O)[C@H](CCCCN)NC(=O)[C@H](CC(C)C)NC(=O)[C@H](CC(N)=O)NC(=O)[C@@H](NC(=O)[C@H](CCCCN)NC(=O)CNC(=O)[C@H](CC(C)C)NC(=O)[C@H](CC(C)C)NC(=O)[C@H](Cc1ccc(O)cc1)NC(=O)CNC(=O)[C@H](C)NC(=O)[C@H](CO)NC(=O)[C@H](CC(N)=O)NC(=O)[C@H](CC(C)C)NC(=O)[C@@H](NC(=O)[C@H](Cc1c[nH]c2ccccc12)NC(=O)CNC(=O)c1ccc2c(c1)C(=O)OC21c2ccc(O)cc2Oc2cc(O)ccc21)[C@@H](C)O)[C@@H](C)CC)C(=O)N[C@@H](CC(C)C)C(=O)O [Transportan],skin permeability compared to the other CPPs,[1]; donor 50 μmol/L,significantly higher than the other CPPs
CC[C@H](C)[C@H](NC(=O)[C@H](CCC(N)=O)NC(=O)[C@H](CCCNC(=N)N)NC(=O)c1ccc2c(c1)C(=O)OC21c2ccc(O)cc2Oc2cc(O)ccc21)C(=O)N[C@@H](CCCCN)C(=O)N[C@@H](Cc1c[nH]c2ccccc12)C(=O)N[C@@H](Cc1c[nH]c2ccccc12)C(=O)N[C@@H](Cc1ccccc1)C(=O)N[C@@H](Cc1c[nH]c2ccccc12)C(=O)N[C@@H](Cc1c[nH]c2ccccc12)C(=O)N[C@@H](CCCNC(=N)N)C(=O)N[C@@H](CCCNC(=N)N)C(=O)N[C@@H](CCSC)C(=O)N[C@@H](CCCCN)C(=O)N[C@@H](Cc1c[nH]c2ccccc12)C(=O)N[C@@H](CCCCN)C(=O)N[C@@H](CCCCN)C(=O)O [FAM-589WP] (5FAM-RQIKWWFWWRRMKWKK-OH),"increase in Papp compared to free FAM, rat skin","[1]; FAM-peptide conjugate vs free FAM, excised rat skin, donor 50 μmol/L",72 fold
same,"increase in Papp compared to free FAM, pig skin",[2],60 fold
"O=c1[nH]c(=O)n([C@H]2C[C@H](O)[C@@H](CO)O2)cc1F [FUdR, 5-fluoro-2ʹ-deoxyuridine]",live cell density / dead cells by Calcein-PI staining,[3],notable decrease in live cell density
CC[C@H](C)[C@H](NC(=O)[C@H](CCCCN)NC(=O)[C@@H](NC(=O)[C@H](CCC(N)=O)NC(=O)[C@H](CCCNC(=N)N)NC(=O)c1ccc2c(c1)C(=O)OC21c2ccc(O)cc2Oc2cc(O)ccc21)[C@@H](C)CC)C(=O)N[C@@H](Cc1c[nH]c2ccccc12)C(=O)N[C@@H](Cc1ccccc1)C(=O)N[C@@H](CCC(N)=O)C(=O)N[C@@H](CC(N)=O)C(=O)N[C@@H](CCCNC(=N)N)C(=O)N[C@@H](CCCNC(=N)N)C(=O)N[C@@H](CCSC)C(=O)N[C@@H](CCCCN)C(=O)N[C@@H](Cc1c[nH]c2ccccc12)C(=O)N[C@@H](CCCCN)C(=O)N[C@@H](CCCCN)C(=O)O [Penetratin],skin permeability compared to the other CPPs,[1]; donor 50 μmol/L,significantly higher than the other CPPs
same,cytotoxicity to HeKa cells,[4],did not display cytotoxicity
C[C@H](NC(=O)c1ccc2c(c1)C(=O)OC21c2ccc(O)cc2Oc2cc(O)ccc21)C(=O)N[C@H]1CSSC[C@@H](C(=O)NCC(=O)O)NC(=O)[C@H](CCC(N)=O)NC(=O)[C@H](Cc2c[nH]cn2)NC(=O)[C@H](CCC(N)=O)NC(=O)[C@H]([C@@H](C)O)NC(=O)[C@H](CO)NC(=O)CNC(=O)[C@H]([C@@H](C)O)NC1=O [SPACE] (5FAM-ACTGSTQHQCG-OH; disulfide 2-10),permeability relative to the optimized peptide 589WP,"[1]; FAM conjugates, excised rat skin",about one-third the permeability of the optimized peptide 589WP
same,permeability relative to wild-type penetratin,"[1]; FAM conjugates, excised rat skin (Fig. 1)",about half the permeability of wild-type penetratin
